Source: PubChem
An excerpt weighted towards active compounds, which were near 0.89% of everything screened.
ABCB6 inh 2: inhibitors of human ABC transporter ABCB6. K562-ABCB6 porphyrin accumulation, flow cytometry, 1 h; stronger effect = lower value. fluorescence ratio to DMSO, % at 10 µM. 360,000 compounds, 0.19% hits. AID 602162;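 active means fluorescence ratio to DMSO below 75%, the collection mean minus 3 SD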;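 further: signal is porphyrin accumulated inside mitochondria; 100% equals median channel fluorescence of DMSO control wells; lower ratio means ABCB6 inhibition with less porphyrin fluorescence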
Target sequence (Q9NP58 whole entry, looked up): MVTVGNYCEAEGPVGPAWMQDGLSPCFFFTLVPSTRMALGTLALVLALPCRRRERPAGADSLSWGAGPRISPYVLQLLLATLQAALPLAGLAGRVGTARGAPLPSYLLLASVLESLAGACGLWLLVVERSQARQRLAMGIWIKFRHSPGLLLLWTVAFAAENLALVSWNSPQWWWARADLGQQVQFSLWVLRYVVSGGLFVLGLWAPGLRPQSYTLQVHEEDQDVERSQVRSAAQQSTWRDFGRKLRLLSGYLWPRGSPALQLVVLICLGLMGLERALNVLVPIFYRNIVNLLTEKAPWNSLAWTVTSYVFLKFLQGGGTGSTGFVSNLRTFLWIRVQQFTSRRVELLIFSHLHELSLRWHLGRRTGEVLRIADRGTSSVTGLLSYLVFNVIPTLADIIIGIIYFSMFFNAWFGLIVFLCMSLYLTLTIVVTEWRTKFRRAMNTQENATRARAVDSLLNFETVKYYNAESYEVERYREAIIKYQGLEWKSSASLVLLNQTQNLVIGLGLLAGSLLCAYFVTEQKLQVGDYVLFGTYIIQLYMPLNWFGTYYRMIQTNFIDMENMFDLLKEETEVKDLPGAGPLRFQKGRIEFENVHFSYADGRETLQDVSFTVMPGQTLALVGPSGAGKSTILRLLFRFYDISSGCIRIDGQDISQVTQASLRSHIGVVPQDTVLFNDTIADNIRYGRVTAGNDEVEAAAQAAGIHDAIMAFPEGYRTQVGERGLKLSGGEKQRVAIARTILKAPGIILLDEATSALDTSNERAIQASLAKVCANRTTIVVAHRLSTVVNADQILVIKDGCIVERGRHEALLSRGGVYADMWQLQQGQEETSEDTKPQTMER
Arrestin-AP2 inh: human beta-arrestin and AP2 interaction inhibition; FITC-arrestin peptide / GST-AP2 beads, flow cytometry; AP2 beta2 appendage carries R879A mutation; inhibition, % at 10 µM; 340,000 compounds, 0.31% hits; AID 504490;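 active means inhibition above a set limit, near 3 SD of compounds lacking own fluorescence, cut at about 54% in these data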;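 further: plate controls were DMSO wells for no effect and 5 µM unlabelled arrestin peptide for full effect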
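Measured by: flow cytometry, FL1 (488/535 nm); Material: AP2 appendage R879A on GSH beads; Evaluation: percent response; Timing: pre-incubation 12 min, peptide binding 1 h, room temperature; Also added: 50 nM FITC-arrestin peptide; Medium: PBS with 0.05% Tween 20 and 0.1% BSA.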
PG9 Ab binder: small molecules binding HIV-1 gp120 antibody PG9. inhibition, % at 6.7 µM. AID 624416. 360,000 compounds, 0.43% hits. TR-FRET gp120-PG9 antibody binding; in the data active means inhibition above about 8.5%
iPSC survival up: increases survival of single human iPS cells; 360,000 compounds, 0.044% hits; survival enhancement, % at 20 µM; hiPSC single-cell survival, ATPlite luminescence; 100% = ROCK inhibitor wells, 0% = DMSO; AID 602274; in the data active means survival enhancement above about 18%;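 further: cells exposed to compounds for 16 hours before the ATP read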
PG9 bind confirm: PG9 antibody binding, confirmed; shares compounds with PG9 Ab binder; TR-FRET PG9 antibody binding, biochemical; inhibition, % at 6.7 µM; 1,500 compounds, 90% hits; in the data active means inhibition above about 9%
PGV04 Ab binding: binds control antibody PGV04 in PG9 binder counter-screen; inhibition, % at 6.7 µM; TR-FRET PGV04 antibody-gp120 binding, biochemical; AID 651604; 1,500 compounds, 95% hits; shares compounds with PG9 Ab binder; in the data active means inhibition above about 9.5%
PG9 binder DR: small molecules binding HIV-1 gp120 antibody PG9 | shares compounds with PG9 Ab binder | TR-FRET PG9 antibody-gp120 binding inhibition | IC50, µM | 95 tested, under 10 active | AID 651848; in the data active means IC50 below about 10 µM
PGV04 DR counter: counter-screen for PG9 binders: binding to control antibody PGV04; shares compounds with PG9 Ab binder; TR-FRET binding to control antibody PGV04; IC50, µM; 95 compounds, 20% hits
PG126 binding DR: counter-screen for PG9 binders: binding to control antibody PG126; TR-FRET binding to antibody PG126, counterscreen; 95 compounds, 20% hits; shares compounds with PG9 Ab binder; IC50, µM
Starred values were filed as active, the others as inactive. Unless noted, no stated cut-off is given here; in the data, active means IC50 below about 9 µM; inactive means the rest.

N#Cc1c(NC(=O)C2CC=CCC2C(=O)O)sc2c1CCCCCC2 (stereo not given) was read as ABCB6 inh 2 100, Arrestin-AP2 inh 13, PG9 Ab binder 11*, iPSC survival up -2, PG9 bind confirm 9.0* and PGV04 Ab binding 9.4*.
Screening C=CCN1C(=O)/C(=C2/Sc3ccc(OC)cc3N2C)SC1=Nc1cccc(O)c1 returned ABCB6 inh 2 107, Arrestin-AP2 inh 16, PG9 Ab binder 11*, iPSC survival up -2, PG9 bind confirm 41* and PGV04 Ab binding 59*.
Cc1c(-c2ccccc2)nnn1-c1ccc(F)c(Cl)c1 was read as PG9 Ab binder 0.
For CCOc1cccc2cc(C(=O)Nc3ccccc3-c3ccccc3)c(=O)oc12 the results were ABCB6 inh 2 102, Arrestin-AP2 inh 6, PG9 Ab binder 0 and iPSC survival up 0.
CCCc1nnc(NC(=S)Nc2ccccc2)s1 was read as ABCB6 inh 2 100, Arrestin-AP2 inh 2, PG9 Ab binder 11*, iPSC survival up 0, PG9 bind confirm 10* and PGV04 Ab binding 13*.
N#Cc1c(-c2ccco2)nc(SCc2ccc(F)cc2)[nH]c1=O was read as ABCB6 inh 2 106, Arrestin-AP2 inh 5, PG9 Ab binder 33*, iPSC survival up 1, PG9 bind confirm 33* and PGV04 Ab binding 37*.
N#Cc1cc2c(nc1SCC(=O)NCc1ccc3c(c1)OCO3)CCCCC2 was read as ABCB6 inh 2 93, Arrestin-AP2 inh -13, PG9 Ab binder 14*, iPSC survival up -1, PG9 bind confirm 17* and PGV04 Ab binding 26*.
For CCc1sc(C(=O)Nc2ccc(N3CCOCC3)cc2)cc1C the results were ABCB6 inh 2 91, Arrestin-AP2 inh 11, PG9 Ab binder -3 and iPSC survival up -3.
For Cc1ccc2nc(-c3cc(-c4ccccc4)no3)cn2c1 the results were ABCB6 inh 2 94, Arrestin-AP2 inh -7, PG9 Ab binder 23*, iPSC survival up -1, PG9 bind confirm 29*, PGV04 Ab binding 28*, PG9 binder DR >67, PGV04 DR counter inactive and PG126 binding DR >67.
Screening CCOc1cccc2cc(C(=O)NCc3ccc(OC)cc3)c(=N)oc12 returned ABCB6 inh 2 91, Arrestin-AP2 inh 5, PG9 Ab binder 13*, iPSC survival up 0, PG9 bind confirm 5 and PGV04 Ab binding 6.
For CCOC(=O)Cn1c(=NC(=O)c2sc3ccccc3c2Cl)sc2cc(S(N)(=O)=O)ccc21 the results were ABCB6 inh 2 98, Arrestin-AP2 inh 3, PG9 Ab binder 9.9*, iPSC survival up -1, PG9 bind confirm 12* and PGV04 Ab binding 28*.
COc1ccc(-c2ccccc2C2Cc3nnccc3CN2)cc1 (stereo not given) was read as PG9 Ab binder 0.
For COC(=O)c1ccc2nc(-c3cccc(Br)c3)c(Cc3cccc(Cl)c3)n2c1 the results were PG9 Ab binder 0.
`CCOC(=O)N1CCC(NC(=O)c2cc(-c3ccc(OC)cc3)nc3ccccc23)CC1` gave ABCB6 inh 2 91, Arrestin-AP2 inh -6, PG9 Ab binder 9.5*, iPSC survival up 0, PG9 bind confirm 8 and PGV04 Ab binding 11*.
`COc1ccc(-c2csc(NC(=O)c3ccc(N4C(=O)CCC4=O)cc3)n2)cc1` gave ABCB6 inh 2 100, Arrestin-AP2 inh -8, PG9 Ab binder 29*, iPSC survival up -1, PG9 bind confirm 28* and PGV04 Ab binding 50*.
`COc1ccc(-c2oc3ccc(N4CCOCC4)cc3c2/C=C/c2ccc(OC)c(OC)c2)cc1` gave ABCB6 inh 2 95, Arrestin-AP2 inh -9, PG9 Ab binder 10*, iPSC survival up 0, PG9 bind confirm 15* and PGV04 Ab binding 28*.
CCOC(=O)N1CCC(NC(=O)c2cn(-c3ccc(OC)cc3)c(=O)c3ccccc23)CC1 was read as ABCB6 inh 2 94, Arrestin-AP2 inh 33, PG9 Ab binder -2 and iPSC survival up 0.
OCC1COC(c2ccccc2)=N1 (stereo not given) was read as PG9 Ab binder 1.
Screening COC(=O)c1ccc2nc(-c3ccc(C)cc3)c(Cc3ccccc3)n2c1 returned PG9 Ab binder 0.
`O=C(O)c1cnc(-c2ccccc2)nc1-c1ccccc1` gave ABCB6 inh 2 92, Arrestin-AP2 inh 6, PG9 Ab binder 1 and iPSC survival up 3.
For CC(C)(C)C1CCc2c(sc(NC(=O)C3CC=CCC3C(=O)O)c2C#N)C1 (stereo not given) the results were ABCB6 inh 2 105, Arrestin-AP2 inh 1, PG9 Ab binder -3 and iPSC survival up 0.
Screening O=C(Cc1ccc(NC(=O)C2CCCN(C(=O)c3ccccc3)C2)cc1)Nc1cccc(C(=O)N2CCCC2)c1 (stereo not given) returned PG9 Ab binder -2.
Screening CCOC(=O)Cn1c(=NC(=O)CSC(C)=O)sc2cc(OC)ccc21 returned ABCB6 inh 2 112, Arrestin-AP2 inh 8, PG9 Ab binder 13*, iPSC survival up 4, PG9 bind confirm 18* and PGV04 Ab binding 23*.
For O=C(Nc1ccccc1)c1cnc(-c2ccccc2)nc1-c1ccccc1 the results were ABCB6 inh 2 90, Arrestin-AP2 inh 3, PG9 Ab binder 16*, iPSC survival up 0, PG9 bind confirm 20* and PGV04 Ab binding 28*.
O=C(NN=Cc1ccccc1O)C(=O)Nc1ccc(F)cc1 was read as PG9 Ab binder 2.
COC(=O)c1sc(S(=O)(=O)Nc2c(C)nn(C)c2C)c(C(=O)OC)c1C was read as ABCB6 inh 2 100, Arrestin-AP2 inh -4, PG9 Ab binder 1 and iPSC survival up 0.
`COC(=O)Cn1c(=NC(=O)c2sc3ccccc3c2Cl)sc2cc(S(N)(=O)=O)ccc21` gave ABCB6 inh 2 100, Arrestin-AP2 inh 11, PG9 Ab binder 11*, iPSC survival up -1, PG9 bind confirm 22* and PGV04 Ab binding 28*.
For CCc1ccn2cc(-c3cc(-c4ccccc4)no3)nc2c1 the results were ABCB6 inh 2 91, Arrestin-AP2 inh 1, PG9 Ab binder 2 and iPSC survival up -1.
`COC(=O)c1cc2oc(C)cc2n1CC(=O)Nc1cc(C)cc(C)c1` gave ABCB6 inh 2 102, Arrestin-AP2 inh -10, PG9 Ab binder 9.2*, iPSC survival up 0, PG9 bind confirm 16* and PGV04 Ab binding 26*.
Cc1cc2c(c(=O)o1)[C@@]1(C(=O)N(C)c3ccccc31)C1=C(CCC1=O)O2 was read as PG9 Ab binder 0.
